Experimental data from different studies.
Lines come from different studies, so protocols differ.
Cell line: PC-3
Read-out: cell growth or viability

| Compound | assay | setting | endpoint | result |
| --- | --- | --- | --- | --- |
| COc1cc2ncnc(Nc3ccc(F)c(Cl)c3)c2cc1NC(=O)N/N=C/c1cccn1CCCN1CCCC1 | MTT | 72 h | IC50 | 1560 nM |
| COc1ccc(C(=O)/C=C/c2cccc(Cl)c2Cl)cc1S(N)(=O)=O | SRB | 48 h | GI50 | 4500 nM |
| Cc1cc(C)cc(COc2cc3c(cc2OCc2cc(C)cc(C)c2)[C@H]2C[C@](O)(Cc4cn(Cc5cnccn5)nn4)C[C@H](C)N2CC3)c1 | MTT |  | IC50 | 480 nM |
| CN(C)C/C=N/NC(=O)Nc1cc2c(Nc3ccc(F)c(Cl)c3)ncnc2cc1O[C@H]1CCOC1 | MTT | 72 h | IC50 | 6510 nM |
| COCCCOc1ccnc(COc2ccc(NC(=O)Nc3ccc(OC)cc3)cc2)c1C | MTT | 72 h | IC50 | 47200 nM |
| COc1ccc(C(=O)/C=C/c2c(F)cccc2Cl)cc1S(N)(=O)=O | SRB | 48 h | GI50 | 4700 nM |
| Cc1cc(C)cc(COc2cc3c(cc2OCc2cc(C)cc(C)c2)[C@H]2C[C@](O)(Cc4cn(-c5ccccc5)nn4)C[C@H](C)N2CC3)c1 | MTT |  | IC50 | 264 nM |
| COc1cc2ncnc(Nc3ccc(F)c(Cl)c3)c2cc1NC(=O)N/N=C/c1cccn1CCCN1CCCCC1 | MTT | 72 h | IC50 | 1060 nM |
| Cc1c(OCC(F)(F)F)ccnc1COc1ccc(NC(=O)Nc2ccc(Cl)cc2)cc1 | MTT | 72 h | IC50 | > 100000 nM |
| O=C(N/N=C/c1cccn1CCN1CCCCC1)Nc1cc2c(Nc3ccc(F)c(Cl)c3)ncnc2cc1O[C@H]1CCOC1 | MTT | 72 h | IC50 | 1570 nM |
| CC/C(=C(\c1ccccc1)c1ccc(OCCN(C)C)cc1)c1ccccc1 | ATP luminescence | 72 h | EC90 | 31000 nM |
| O=C(Nc1cccc(Oc2ccccn2)c1)C1CCCN(C(=O)c2cc(C(F)(F)F)cc(C(F)(F)F)c2)C1 (stereo not shown) | WST-1 | 100 µM | inhibition | 0% |
| O=C(CN1C(=O)/C(=C/c2ccccc2O)SC1=S)Nc1ccccc1 | MTT | 10 µM | inhibition | 36.2% |
| Cc1cc(C)cc(COc2cc3c(cc2OCc2cc(C)cc(C)c2)[C@H]2C[C@](O)(Cc4cn(Cc5ccc(-c6ccccc6)cc5)nn4)C[C@H](C)N2CC3)c1 | MTT |  | IC50 | 206 nM |
| COc1ccc(C(=O)/C=C/c2ccc(Cl)c(Cl)c2)cc1S(N)(=O)=O | SRB | 10 µM | inhibition | 90% |
| NC1(C(=O)N[C@@H](CCO)c2ccc(Cl)cc2)CCN(c2ncnc3[nH]ccc23)CC1 |  | 72 h | GI50 | > 8000 nM |
| O=C(CN1C(=O)/C(=C/c2ccccn2)SC1=S)Nc1ccccc1 | MTT | 10 µM | inhibition | 30.5% |
| O=C(N/N=C/CN1CCCC1)Nc1cc2c(Nc3ccc(F)c(Cl)c3)ncnc2cc1O[C@H]1CCOC1 | MTT | 72 h | IC50 | 3890 nM |
| O=C(CN1C(=O)/C(=C/c2cccc(Br)c2)SC1=S)Nc1ccccc1 | MTT | 10 µM | inhibition | 27.3% |
| COc1cc2ncnc(Nc3ccc(F)c(Cl)c3)c2cc1NC(=O)N/N=C/c1cccn1CCN1CCCCC1 | MTT | 72 h | IC50 | 2240 nM |
| O=C(Nc1cccc(CN2CCOCC2)c1)C1CCCN(C(=O)c2cc(C(F)(F)F)cc(C(F)(F)F)c2)C1 (stereo not shown) | WST-1 | 100 µM | inhibition | 0% |
| COc1ccc(C(=O)/C=C/c2ccccc2Br)cc1S(N)(=O)=O | SRB | 48 h | GI50 | 4300 nM |

| Compound | assay | setting | endpoint | result |
| --- | --- | --- | --- | --- |
| COc1cccc(Oc2ccccc2NC(=O)CNC(=O)c2cccc3ccccc23)c1 | SRB | 48 h | GI50 | 282 nM |
| O=C(Nc1cccc(Oc2nccc(C(F)(F)F)c2Cl)c1)C1CCCN(C(=O)c2cc(C(F)(F)F)cc(C(F)(F)F)c2)C1 (stereo not shown) | WST-1 | 100 µM | inhibition | 0% |
| CCN(CC)C/C=N/NC(=O)Nc1cc2c(Nc3ccc(F)c(Cl)c3)ncnc2cc1OC | MTT | 72 h | IC50 | 4400 nM |
| C=CS(=O)(=O)Nc1ccc(Cn2cc(C[C@@]3(O)C[C@@H]4c5cc(OCc6cc(C)cc(C)c6)c(OCc6cc(C)cc(C)c6)cc5CCN4[C@@H](C)C3)nn2)cc1 | MTT |  | IC50 | 576 nM |
| COc1cccc(NC(=O)CN2C(=O)/C(=C/c3ccccc3)SC2=S)c1 | MTT | 10 µM | inhibition | 17.8% |
| COc1cc(-c2ccc(-c3ccc(C(=N)N)nc3)s2)cc(OC)c1OC |  |  | GI50 | 3110 nM |
| O=C(CN1C(=O)/C(=C/c2ccc(C(F)(F)F)cc2)SC1=S)Nc1ccccc1 | MTT | 10 µM | inhibition | 32.1% |
| COCCCOc1ccnc(COc2ccc(NC(=O)Nc3ccc(Cl)cc3)cc2)c1C | MTT | 72 h | IC50 | > 100000 nM |
| O=C(N/N=C/CN1CCCCC1)Nc1cc2c(Nc3ccc(F)c(Cl)c3)ncnc2cc1O[C@H]1CCOC1 | MTT | 72 h | IC50 | 810 nM |
| COc1ccnc(COc2ccc(NC(=O)Nc3ccc(Cl)c(C(F)(F)F)c3)cc2)c1OC | MTT | 72 h | IC50 | > 100000 nM |
| COc1ccc(C(=O)/C=C/c2cccc3ccccc23)cc1S(N)(=O)=O | SRB | 48 h | GI50 | 2300 nM |
| N#Cc1cccc(NC(=O)C2CCCN(C(=O)c3cc(C(F)(F)F)cc(C(F)(F)F)c3)C2)c1 (stereo not shown) | WST-1 | 100 µM | inhibition | 0% |
| COc1cccc(/C=C2\SC(=S)N(CC(=O)Nc3ccccc3)C2=O)c1 | MTT | 10 µM | inhibition | 10.6% |
| COc1cccc(NC(=O)C2CCCN(C(=O)c3cc(C(F)(F)F)cc(C(F)(F)F)c3)C2)c1 (stereo not shown) | WST-1 | 100 µM | inhibition | 0% |
| COc1cccc(NC(=O)CN2C(=O)/C(=C/c3ccc(F)cc3)SC2=S)c1 | MTT | 10 µM | inhibition | 13% |
| Cc1cc(C)cc(COc2cc3c(cc2OCc2cc(C)cc(C)c2)[C@H]2C[C@](O)(Cc4cn(Cc5ccc6ccccc6c5)nn4)C[C@H](C)N2CC3)c1 | MTT |  | IC50 | 264 nM |
| COc1ccc(C(=O)/C=C/c2ccc3ccccc3c2)cc1S(N)(=O)=O | SRB | 48 h | GI50 | 1800 nM |
| CSc1cccc(NC(=O)C2CCCN(C(=O)c3cc(C(F)(F)F)cc(C(F)(F)F)c3)C2)c1 (stereo not shown) | WST-1 | 100 µM | inhibition | 0% |
| COc1cccc(NC(=O)CN2C(=O)/C(=C/c3ccco3)SC2=S)c1 | MTT | 10 µM | inhibition | 8.63% |
| COc1ccc(C(=O)/C=C/c2cccc(Br)c2)cc1S(N)(=O)=O | SRB | 48 h | GI50 | 2000 nM |
| C=CCOc1cccc(NC(=O)C2CCCN(C(=O)c3cc(C(F)(F)F)cc(C(F)(F)F)c3)C2)c1 (stereo not shown) | WST-1 | 100 µM | inhibition | 0% |
